Legend:
[1] = target: T1, Quinolone resistance protein NorA (Staphylococcus aureus) (UniProt P0A0J7); experiment: Inhibition of NorA efflux pump in Staphylococcus aureus 1199B after 24 hrs by broth checkerboard method
T1 sequence (whole entry): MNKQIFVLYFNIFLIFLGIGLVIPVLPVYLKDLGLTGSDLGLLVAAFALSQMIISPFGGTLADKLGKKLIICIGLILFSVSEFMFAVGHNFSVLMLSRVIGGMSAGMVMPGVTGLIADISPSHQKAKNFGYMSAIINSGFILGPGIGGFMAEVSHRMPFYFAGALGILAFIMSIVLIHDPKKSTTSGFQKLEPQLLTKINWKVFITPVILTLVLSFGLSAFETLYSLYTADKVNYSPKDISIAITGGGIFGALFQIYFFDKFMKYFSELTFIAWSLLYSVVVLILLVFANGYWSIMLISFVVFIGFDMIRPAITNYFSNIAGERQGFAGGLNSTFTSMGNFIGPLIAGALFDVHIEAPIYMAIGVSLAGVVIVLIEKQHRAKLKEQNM

[2] = target: T1, Quinolone resistance protein NorA (Staphylococcus aureus); experiment: Inhibition of NorA efflux pump in Staphylococcus aureus 1199B assessed as reduction of ciprofloxacin MIC after 24 hrs by broth checkerboard method
[3] = target: T1, Quinolone resistance protein NorA (Staphylococcus aureus); experiment: Inhibition of NorA efflux pump in Staphylococcus aureus 1199B assessed as reduction in MIC of ciprofloxacin by broth checkerboard method
[4] = target: T1, Quinolone resistance protein NorA (Staphylococcus aureus); experiment: Inhibition of NorA efflux pump in Staphylococcus aureus 1199B assessed as potentiation of ciprofloxacin-induced antimicrobial activity after 24 hrs by broth checkerboard method
In short: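 Potentiation factor was derived from 24 h, 37 °C checkerboard ciprofloxacin MICs against S. aureus 1199B in Mueller-Hinton broth. Each inhibitor-concentration column was weighted in ascending order: 10 for column 2 (50), adding 10 per column up to 70 for […] (0.8), so that activity at lower inhibitor concentrations counts more.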

Row | SMILES | MIC [1] [µg/mL] | fold change (FC) [2] | MEC [3] [µg/mL] | PF [4] | logPF [4]
1 | O=C(/C=C/C=C/c1ccc2c(c1)OCO2)N1CCOCC1 | > 100 | 0 | 50 |  | 
2 | O=C(/C=C/C=C/c1ccc2c(c1)OCO2)Nc1cccc(CO)c1 | > 100 | 2 | 25 | 60 | 1.78
3 | O=C(/C=C/C=C/c1ccc2c(c1)OCO2)Nc1nc2ccccc2s1 | > 100 | 2 | 6.25 | 200 | 2.3
4 | O=C(/C=C/C=C/c1ccc2c(c1)OCO2)Nc1ccc2ncsc2c1 | > 100 | 2 | 3.12 | 300 | 2.48
5 | NC(=O)c1ccc(NC(=O)/C=C/C=C/c2ccc3c(c2)OCO3)cc1 | > 100 | 2 | 25 | 60 | 1.78
6 | CCCNC(=O)/C=C/C=C/c1ccc2c(c1)OCO2 | > 100 | 0 | 50 |  | 
7 | CC(=O)Nc1ccccc1NC(=O)CCCCc1ccc2c(c1)OCO2 | > 100 | 2 | 50 | 20 | 1.3
8 | N#Cc1cccc(NC(=O)/C=C/C=C/c2ccc3c(c2)OCO3)c1 | > 100 | 8 | 50 | 660 | 2.82
9 | O=C(/C=C/C=C/c1ccc2c(c1)OCO2)Nc1ccc(C(=O)Nc2ccccc2)cc1 | > 100 | 2 | 3.12 | 360 | 2.56
10 | O=C(/C=C/C=C/c1ccc2c(c1)OCO2)N1CCCCC1 | > 100 |  | 25 | 60 | 1.78
11 | CCN(CC)C(=O)/C=C/C=C/c1ccc2c(c1)OCO2 | > 100 | 2 | 25 | 60 | 1.78
12 | O=C(/C=C/C=C/c1ccc2c(c1)OCO2)Nc1ccc(NC(=O)c2ccccc2)cc1 | > 100 | 2 | 3.12 | 300 | 2.48
13 | O=C(/C=C/C=C/c1ccc2c(c1)OCO2)Nc1ccccc1CO | > 100 | 2 | 25 | 60 | 1.78
14 | CC(C)CCNC(=O)/C=C/C=C/c1ccc2c(c1)OCO2 | > 100 | 2 | 25 | 60 | 1.78
15 | CC(O)CCNC(=O)/C=C/C=C/c1ccc2c(c1)OCO2 (stereo not drawn) | > 100 | 2 | 25 | 60 | 1.78
16 | CC(=O)Nc1cccc(NC(=O)/C=C/C=C/c2ccc3c(c2)OCO3)c1 | > 100 | 4 | 12.5 | 320 | 2.51

Row | SMILES | MIC [1] [µg/mL] | fold change (FC) [2] | MEC [3] [µg/mL] | PF [4] | logPF [4]
17 | CC(C)NC(=O)/C=C/C=C/c1ccc2c(c1)OCO2 | > 100 | 0 | 50 |  | 
18 | CC(=O)Nc1ccc(NC(=O)/C=C/C=C/c2ccc3c(c2)OCO3)cc1 | > 100 | 4 | 25 | 260 | 2.42
19 | CCC(CO)NC(=O)/C=C/C=C/c1ccc2c(c1)OCO2 (stereo not drawn) | > 100 | 0 | 50 |  | 
20 | O=C(/C=C/C=C/c1ccc2c(c1)OCO2)NCC(O)c1ccccc1 (stereo not drawn) | > 100 | 4 | 50 | 140 | 2.15
21 | N#Cc1ccc(NC(=O)/C=C/C=C/c2ccc3c(c2)OCO3)cc1 | > 100 | 2 | 25 | 60 | 1.78
22 | O=C(/C=C/C=C/c1ccc2c(c1)OCO2)Nc1ccccc1 | > 100 | 4 | 50 | 140 | 2.15
23 | CCC(CC)NC(=O)/C=C/C=C/c1ccc2c(c1)OCO2 |  | 2 |  | 60 | 1.78
24 | CCN(CC)C(=O)CCCCc1ccc2c(c1)OCO2 | > 100 | 2 | 50 | 20 | 1.3
25 | O=C(/C=C/C=C/c1ccc2c(c1)OCO2)Nc1ccc(CO)cc1 | > 100 | 2 | 6.25 | 200 | 2.3
26 | CN1CCN(C(=O)/C=C/C=C/c2ccc3c(c2)OCO3)CC1 | > 100 | 2 | 25 | 60 | 1.78
27 | O=C(O)c1cn(C2CC2)c2cc(N3CCNCC3)c(F)cc2c1=O | 8 |  |  |  | 
28 | O=C(CCCCc1ccc2c(c1)OCO2)N1CCCCC1 | > 100 | 2 | 50 | 20 | 1.3
29 | O=C(O)/C=C/C=C/c1ccc2c(c1)OCO2 | > 100 | 0 | 50 |  | 
30 | CC(C)CNC(=O)/C=C/C=C/c1ccc2c(c1)OCO2 | > 100 | 2 | 25 | 60 | 1.78
31 | CC(=O)Nc1ccccc1NC(=O)/C=C/C=C/c1ccc2c(c1)OCO2 | > 100 | 4 | 25 | 260 | 2.42

From ChEMBL document CHEMBL1154079
